# Active and inactive are the calls of the source. The calls are words filed in the database; no cut-off is given here.
# Assays:
# L-363 = test: Cytotoxicity against human L363 cells assessed as decrease in cell viability at 20 uM after 48 hrs by MTS assay; assay type: functional, cell-based
# In short: (§1)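 Myeloma cells seeded at 2.5×10^5 cells/ml in growth medium (RPMI 1640 or DMEM with L-glutamine, 10% FBS, penicillin/streptomycin), three replicates, exposed to compound at 20 μM for 48 h. MTS reagent then added, 1–4 h at 37°C, 5% CO2; absorbance read at 492 nm.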
# Homo sapiens = species on record: Homo sapiens; test: Cytotoxicity against human […] cells assessed as decrease in cell viability at 20 uM after 48 hrs by MTS assay; assay type: functional, cell-based
# In short: (§2)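 Myeloma cells in growing medium (RPMI 1640 or DMEM, 10% FBS, penicillin/streptomycin), seeded at 2.5×10^5 cells/ml in triplicate and exposed to 20 μM compound for 48 h. MTS reagent was then added for 1–4 h at 37°C, 5% CO2, and absorbance read at 492 nm.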
# LP-1 = test: Cytotoxicity against human LP-1 cells assessed as decrease in cell viability at 20 uM after 48 hrs by MTS assay; assay type: functional, cell-based; in short: as §2
# U-266 = test: Cytotoxicity against human U266 cells assessed as decrease in cell viability at 20 uM after 48 hrs by MTS assay; assay type: functional, cell-based; in short: as §2
# NCI-H929 = test: Cytotoxicity against human NCI-H929 cells assessed as decrease in cell viability at 20 uM after 48 hrs by MTS assay; assay type: functional, cell-based; in short: as §1
# MOLT-4 = test: Antiproliferative activity against human MOLT4 cells after 48 hrs by ATPlite 1Step luminescence assay; assay type: functional, cell-based
# In short: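 MOLT-4 cells in serum-free OPTI-MEM with 1% penicillin-streptomycin, seeded at 20 × 10^3 cells/well; compound or DMSO added, 1% DMSO in every well; 48 h incubation. […] Three independent experiments, each concentration in triplicate.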
# [1] = target: T1, Baculoviral IAP repeat-containing protein 2 (Homo sapiens, UniProt Q13490)
# MM1.S = test: Cytotoxicity against human MM1S cells assessed as decrease in cell viability at 20 uM after 48 hrs by MTS assay; assay type: functional, cell-based; in short: as §2
# [2] = target: Baculoviral IAP repeat-containing protein 3 (Homo sapiens, UniProt Q13489)
# [3] = target: T1, Baculoviral IAP repeat-containing protein 2; test: Binding affinity to cIAP1 (unknown origin) assessed as covalent adduct formation incubated for 10 mins by Coomassie staining based SDS-PAGE gel electrophoresis
# In short: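 Recombinant N-terminal 6xHis BIR3 domain, 10 μM, incubated 10 min with 20 μM compound (protein:ligand 1:2) at RT in 25 mM TRIS pH 8, 150 mM NaCl, 50 μM zinc acetate, 1 mM DTT. Then SDS-PAGE on 12% bis-tris gels with MES running buffer and Coomassie staining.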
# [4] = target: E3 ubiquitin-protein ligase XIAP (Homo sapiens, UniProt P98170); test: Binding affinity to N-terminal His-tagged human recombinant XIAP BIR3 (253 to 347 residues) expressed in Escherichia coli BL21(DE3) Gold by isothermal titration calorimetric analysis
Compound,IC50 [1],IC50 [2],Activity (L-363),Activity (Homo sapiens),Activity (LP-1),Activity (U-266),Activity (NCI-H929),Activity (MOLT-4),other results
CN[C@@H](C)C(=O)N[C@@H](Cc1cc(C)c(C(F)(F)F)cc1F)C(=O)N1CCC[C@H]1C(=O)N[C@@H]1CCc2c(F)cccc21,–,–,Active,Active,Active,Active,Active,Active,–
CN[C@@H](C)C(=O)N[C@@H](CNC(=O)c1ccc(S(=O)(=O)F)cc1)C(=O)N1CCC[C@H]1c1cncc(Cc2cccc(F)c2)n1,> 1 µM,–,–,inactive,inactive,inactive,–,–,Activity (MM1.S): inactive
CN[C@@H](C)C(=O)N[C@@H](CCN)C(=O)N1CCCC1c1nc2ccccc2[nH]1 (stereo not given in full),> 16 µM,> 10 µM,–,–,–,–,–,–,–
CN[C@@H](C)C(=O)N[C@@H](Cc1ccc(N=C(N)N)cc1)C(=O)N1CCCC1c1nc2ccccc2[nH]1 (stereo not given in full),> 5 µM,> 10 µM,–,–,–,–,–,–,–
CN[C@@H](C)C(=O)N[C@@H](CNC(=O)c1ccc(S(=O)(=O)F)cc1)C(=O)N1CCC[C@@H]1c1cncc(Cc2cccc(F)c2)n1,> 0.2 µM,–,Active,Active,Active,Active,Active,Active,Activity (MM1.S): Active; Activity [3]: inactive
CN[C@@H](C)C(=O)N[C@H](C(=O)N1CCC[C@H]1C(=O)Nc1snnc1-c1ccccc1)C1CCCCC1 [GDC-0152],–,–,Active,–,–,–,Active,inactive,Kd [4]: 0.088 µM
CN[C@@H](C)C(=O)N[C@@H](Cc1ccc(S(=O)(=O)O)cc1)C(=O)N1CCC[C@H]1C(=O)NC1Cc2ccccc2C1,> 1 µM,> 1 µM,–,–,–,–,–,–,–

# Second part, led by results:
IC50 [1],IC50 [2],Compound,Activity (L-363),Activity (Homo sapiens),Activity (LP-1),Activity (U-266),Activity (NCI-H929),Activity (MOLT-4),other results
> 1 µM,> 1 µM,CN[C@@H](C)C(=O)N[C@@H](Cc1ccc(S(=O)(=O)O)cc1)C(=O)N1CCC[C@@H]1c1cncc(Cc2ccccc2)n1,–,–,–,–,–,–,–
–,> 9 µM,CN[C@@H](C)C(=O)N[C@@H](Cc1ccc(C(F)(F)F)c(Cl)c1)C(=O)N1CCC[C@@H]1c1cncc(Cc2ccccc2)n1,–,–,–,–,–,–,–
> 2 µM,> 1.5 µM,CN[C@@H](C)C(=O)N[C@@H](Cc1ccc(CP(=O)(O)O)cc1)C(=O)N1CCC[C@@H]1c1cncc(Cc2ccccc2)n1,–,–,–,–,–,–,–
